Eleven molecules from ChEMBL document CHEMBL4049443, “Discovery of 2-[[2-Ethyl-6-[4-[2-(3-hydroxyazetidin-1-yl)-2-oxoethyl]piperazin-1-yl]-8-methylimidazo[1,2-a]pyridin-3-yl]methylamino]-4-(4-fluorophenyl)thiazole-5-carbonitrile (GLPG1690), a First-in-Class Autotaxin Inhibitor Undergoing Clinical Evaluation for the Treatment of Idiopathic Pulmonary …” (J Med Chem, 2017) can be followed below.

pIC50: −log10 of the molar value. Activity calls are given as the source filed them. The rule behind the calls is not given here.

In data set [1] the test system is Mus musculus. The data set is described as follows: Anti-fibrotic activity in BML-induced pulmonary fibrosis C57BL/6 mouse model assessed as reduction in fibrous area with severe distortion of lung structure at 50 mg/kg, po administered bid with 7.5 hrs interval between 2 doses for 21 days relative to control. It is filed as functional, organism-based. The gist of the method: (§1)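 Male C57Bl/6 mice, 11 weeks at delivery, anesthetized and given intranasal bleomycin 30 μg/50 μL; PBS controls. Oral dosing twice daily, 7.5 h apart, 10 mL/kg, from challenge day for 21 days: test agent in PEG 200/0.5% MC, pirfenidone in 0.5% CMC, vehicle controls; 14−24 mice per group. Lungs stained by Mallory method, scored 1–5 (Matsuse-modified Ashcroft) as mean of 10 low-power fields; group median, Mann−Whitney.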

Data set [2] deals with Mus musculus. The experiment in a line: Anti-fibrotic activity in BML-induced pulmonary fibrosis C57BL/6 mouse model assessed as reduction in fibrotic thickening of aveolar/bronchial walls at 50 mg/kg, po administered bid with 7.5 hrs interval between 2 doses for 21 days relative to control. Type of data set: functional, organism-based. The gist of the method:
as §1

The test system of data set [3] is Mus musculus. The experiment in a line: Anti-fibrotic activity in BML-induced pulmonary fibrosis C57BL/6 mouse model assessed as reduction in fibrosis with damage of pulmonary structure at 50 mg/kg, po administered bid with 7.5 hrs interval between 2 doses for 21 days relative to control. It is filed as functional, organism-based. The essentials:
as §1

Data set [4] deals with Autotaxin (Homo sapiens, UniProt Q13822). The experiment in a line: Inhibition of human ATX using LPC (16:0) as substrate after 30 mins by horseradish peroxidase/choline oxidase coupled enzyme based spectrophotometric analysis.
Data set [5] concerns the target Cytochrome P450 3A4 (Homo sapiens, UniProt P08684). The data set is described as follows: Time-dependent inhibition of human liver microsomes CYP3A4. Type of data set: ADME. (Liver microsomes are vesicles of endoplasmic reticulum, rich in cytochrome P450 enzymes.)
The nature of data set [6]: Chemical stability of the compound in DMSO by LC-MS analysis. Type of data set: physicochemical.
Data set [7] is described as follows: Chemical stability of the compound in DMSO by 1H NMR analysis. It is filed as physicochemical.
For data set [8], the target named is Voltage-gated inwardly rectifying potassium channel KCNH2 (Homo sapiens, UniProt Q12809). The experiment in a line: Inhibition of human ERG by automated patch clamp assay. On the technique in general: The patch-clamp technique gives a direct electrical read-out from membranes.
Voltage-gated inwardly rectifying potassium channel KCNH2, sequence (Q12809 whole entry): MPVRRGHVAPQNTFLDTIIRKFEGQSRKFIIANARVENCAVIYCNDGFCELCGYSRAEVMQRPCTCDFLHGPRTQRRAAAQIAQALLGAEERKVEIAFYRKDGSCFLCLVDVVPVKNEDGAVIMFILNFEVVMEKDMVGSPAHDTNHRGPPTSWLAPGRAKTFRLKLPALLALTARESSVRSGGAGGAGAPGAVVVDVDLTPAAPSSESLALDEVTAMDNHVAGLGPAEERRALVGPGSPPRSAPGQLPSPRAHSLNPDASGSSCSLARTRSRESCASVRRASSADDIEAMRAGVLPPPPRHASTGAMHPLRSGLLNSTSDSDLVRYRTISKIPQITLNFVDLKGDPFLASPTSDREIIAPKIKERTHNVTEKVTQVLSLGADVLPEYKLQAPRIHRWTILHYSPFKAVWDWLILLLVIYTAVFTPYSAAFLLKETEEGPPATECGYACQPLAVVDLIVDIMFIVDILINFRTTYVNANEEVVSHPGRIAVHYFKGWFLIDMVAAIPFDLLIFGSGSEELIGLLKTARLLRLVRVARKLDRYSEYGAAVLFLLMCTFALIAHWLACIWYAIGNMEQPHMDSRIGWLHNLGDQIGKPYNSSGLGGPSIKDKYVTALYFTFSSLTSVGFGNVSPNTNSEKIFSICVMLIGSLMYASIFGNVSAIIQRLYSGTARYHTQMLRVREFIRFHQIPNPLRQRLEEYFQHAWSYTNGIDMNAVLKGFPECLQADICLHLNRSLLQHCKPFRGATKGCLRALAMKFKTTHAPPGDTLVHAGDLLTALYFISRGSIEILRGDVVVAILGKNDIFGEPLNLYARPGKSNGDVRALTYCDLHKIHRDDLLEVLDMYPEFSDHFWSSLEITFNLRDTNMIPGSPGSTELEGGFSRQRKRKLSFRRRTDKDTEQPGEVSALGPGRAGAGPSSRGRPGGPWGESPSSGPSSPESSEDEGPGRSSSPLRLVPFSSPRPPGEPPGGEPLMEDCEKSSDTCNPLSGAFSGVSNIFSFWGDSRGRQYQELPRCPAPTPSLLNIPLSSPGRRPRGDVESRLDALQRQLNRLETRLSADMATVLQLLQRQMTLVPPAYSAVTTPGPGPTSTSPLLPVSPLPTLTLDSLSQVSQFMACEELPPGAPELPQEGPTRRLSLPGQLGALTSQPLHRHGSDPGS
Data set [9] in a line: Oral bioavailability in rat at 5 mg/kg. Type of data set: ADME, organism-based. As to conditions: in vivo.
A short description of data set [10]: Plasma clearance in mouse at 1 mg/kg, iv. It is filed as ADME, organism-based.
Data set [11] can be described thus: Plasma clearance in rat at 1 mg/kg, iv. It is filed as ADME, organism-based.
A short description of data set [12]: Oral bioavailability in mouse at 5 mg/kg. It is filed as ADME, organism-based. As to conditions: in vivo.
Data set [13] addresses Autotaxin (Rattus norvegicus, UniProt Q64610). The data set is described as follows: Inhibition of ATX in rat plasma assessed as reduction in LPA 18:2 production after 2 hrs by LC-MS/MS analysis.

Cytochrome P450 3A4, sequence (P08684 whole entry): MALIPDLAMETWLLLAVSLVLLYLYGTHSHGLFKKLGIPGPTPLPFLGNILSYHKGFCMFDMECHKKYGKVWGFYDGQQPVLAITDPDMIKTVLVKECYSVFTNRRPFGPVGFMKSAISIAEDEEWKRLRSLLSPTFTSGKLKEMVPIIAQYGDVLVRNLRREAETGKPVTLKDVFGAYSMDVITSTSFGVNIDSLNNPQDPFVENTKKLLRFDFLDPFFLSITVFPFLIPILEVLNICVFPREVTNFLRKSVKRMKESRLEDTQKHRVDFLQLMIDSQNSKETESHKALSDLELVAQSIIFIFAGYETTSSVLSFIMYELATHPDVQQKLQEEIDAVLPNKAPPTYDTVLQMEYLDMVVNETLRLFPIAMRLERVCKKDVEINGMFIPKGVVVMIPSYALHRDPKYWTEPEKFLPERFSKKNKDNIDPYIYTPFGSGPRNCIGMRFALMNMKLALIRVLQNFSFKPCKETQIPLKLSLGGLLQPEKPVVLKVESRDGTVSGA

On to `Cc1ccc(=O)n(-c2ccccc2)c1`, for which the outcome in [1], in data set [2] and in data set [3] was Active.

For `CCc1nc2ccc(N3CCN(CC(=O)N4CC(O)C4)CC3)nn2c1N(C)c1nc(-c2ccc(F)cc2)c(C#N)s1`, the pIC50 in data set [4] was 7.22. In addition, the TDI entry in data set [5] was “Active”.

Take `CCc1nc2c(C)cc(C3CCN(CC(=O)N4CC(O)C4)CC3)cn2c1N(C)c1nc(-c2ccc(F)cc2)c(C#N)s1`: the pIC50 in data set [4] is 6.99. Also, the TDI result in data set [5] is recorded as “Not Active”.

For the molecule `CCc1nc2ccc(C3CCN(CC(=O)N4CC(O)C4)CC3)nn2c1N(C)c1ccc(C#N)c(-c2ccc(F)cc2)n1`, the pIC50 in data set [4] was 6.72. Also, the TDI result in data set [5] is on record as “Active”.

In turn, `CCc1nc2ccc(N3CCN(CC(=O)N4CC(O)C4)CC3)cn2c1N(C)c1nc(-c2ccc(F)cc2)cs1` had a negative logarithm of the IC50 (pIC50) in data set [4] of 6.56. The TDI result in [5] was “Active”.

The molecule `CCc1nc2cc(C)c(C3CCN(CC(=O)N4CC(O)C4)CC3)cn2c1N(C)c1nc(-c2ccc(F)cc2)cs1` showed a negative-log IC50 (pIC50) in [4] of 6.09. Further, the TDI entry in data set [5] is given as “Not Active”.

In the case of `CCc1nc2cnc(N3CCN(CC(=O)N4CC(O)C4)CC3)cn2c1N(C)c1nc(-c2ccc(F)cc2)c(C#N)s1`, the Stability entry in data set [6] and in data set [7] was “Unstable” each time. In data set [4], this molecule showed a pIC50 of 6.99. Further, the TDI result in [5] is “Not Active”.

With `CCc1nc2ccc(C3CCN(CC(=O)N4CC(O)C4)CC3)cn2c1N(C)c1nc(-c2ccc(F)cc2)cs1`, the pIC50 in data set [4] is 6.61. In data set [5], the TDI result was “Active”.

Take `CCc1nc2ccc(N3CCN(CC(=O)N4CC(O)C4)CC3)cn2c1N(C)c1nc(-c2ccc(F)cc2)c(C#N)s1`: the negative logarithm of the IC50 (pIC50) in data set [8] is < 4.96; in [4], 7.59. Moreover, the TDI entry in [5] is on record as “Active”.

As for `CCc1nc2ccc(C3CCN(CC(=O)N4CC(O)C4)CC3)cn2c1N(C)c1nc(-c2ccc(F)cc2)c(C#N)s1`, the bioavailability amounted to 15% in [9] and 12% in data set [12]. Moreover, the values for the pIC50 in [8], in data set [4] and in data set [13] were 5.54, 7.57 and 7.66, respectively. Moreover, the clearance in [10] was 20 mL/min/kg; in data set [11] it was 51.7 mL/min/kg. Also, the TDI result in data set [5] is on record as “Active”.

With `CCc1nc2ccc(C3CCN(CC(=O)N4CC(O)C4)CC3)nn2c1N(C)c1nc(-c2ccc(F)cc2C#N)ns1`, in [4], the pIC50 was 6.53. Also, the TDI result in [5] is listed as “Active”.

By pIC50 is commonly meant the IC50 on a negative log10 scale, so that one unit is a factor of ten. Broadly, the bioavailability is dose-corrected exposure relative to a reference, in per cent. A low value points to little systemic uptake. As usually defined, the clearance is the rate of elimination divided by the concentration. Low readings indicate a low capacity for elimination, high ones a high capacity for elimination.
